Legend:
L. tropica promastigotes = experiment: Promastigotes proliferation assessment by MTT assay; format: cell-based, Leishmania tropica; conditions: for IC50: 48 h
Cytotoxicity assay = format: cell-based; conditions: human, 5% suspension of human blood erythrocytes
Procedure, shortened: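 Test compound (25–426 µM) incubated with a 5% suspension of human blood erythrocytes at 37 °C for 3 h. 0.1% DMSO served as the negative control and 0.5% Triton X-100 as the positive control. Samples were spun at 1000 × g for 10 min, and released hemoglobin was read at 576 nm. Percent hemolysis was calculated and CC50 derived by linear interpolation. Triplicates, mean ± SD.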

Molecule	IC50 (L. tropica promastigotes; L. tropica promastigotes, MTT, dose range 25–426 µM)	IC50 (L. tropica promastigotes; Leishmania tropica)	SI index (IC50/CC50 µM) (L. tropica promastigotes; ratio of hemolysis CC50 and L. tropica IC50)	CC50 at 3 h (Cytotoxicity assay)
5,5′,5″-(nitrilotris(ethane-2,1-diyl))tris(3-(4-ethylphenyl)-1,3,5-thiadiazinane-2-thione) [Compound T24]	26.9 µM	–	–	–
C[C@@H]1[C@H](O)[C@@H](C)/C=C/C=C/C=C/C=C/C=C/C=C/C=C/[C@H](O[C@@H]2O[C@H](C)[C@@H](O)[C@H](N)[C@@H]2O)C[C@@H]2O[C@](O)(C[C@@H](O)C[C@@H](O)[C@H](O)CC[C@@H](O)C[C@@H](O)CC(=O)O[C@H]1C)C[C@H](O)[C@H]2C(=O)O [Amp-B, Amphotericin B, reference compound]	–	15.7 µM	0.18	–
CCCCN1CN(CC(=O)O)CSC1=S [BG, 2-(5-Butyl-6-thioxo-1,3,5-thiadiazinan-3-yl) acetic acid]	–	–	–	376 µM
Cc1cc(C)c(N2CSC(=S)N(CCN(CCN3CN(c4c(C)cc(C)cc4C)CSC3=S)CCN3CN(c4c(C)cc(C)cc4C)CSC3=S)C2)c(C)c1 [Compound T25, 3,3′,3″-(nitrilotris(ethane-2,1-diyl))tris(5-mesityl-1,3,5-thiadiazinane-2-thione)]	–	27.7 µM	–	89.7 µM
CCCN1CN(CC(=O)O)CSC1=S [PG, 2-(5-propyl-6-thioxo-1,3,5-thiadiazinan-3-yl)acetic acid]	–	82.8 µM	–	402 µM

From paper PMC12318077 (Scientific Reports, 2025)
